SENP8 block-1 = blocks human SENP8 cleavage of Nedd8 substrate; Q96LD8; inhibition, % at 20 µM; hit rate 0.64% among 360,000; recombinant SENP8, Nedd8 substrate fluorescence; in the data active means inhibition mostly above about 40%, no sharp cut-off; inactive means mostly below about 27%
Target sequence (Q96LD8 whole entry, looked up): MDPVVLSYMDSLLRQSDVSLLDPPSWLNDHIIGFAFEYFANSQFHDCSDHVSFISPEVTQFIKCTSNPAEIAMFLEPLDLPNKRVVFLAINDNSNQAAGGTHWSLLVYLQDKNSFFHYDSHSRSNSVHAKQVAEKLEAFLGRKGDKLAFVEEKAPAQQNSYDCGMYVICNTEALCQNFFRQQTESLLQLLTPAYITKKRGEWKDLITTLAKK
SENP8 block-2 = blocks the human protease SENP8 | Q96LD8 | purified SENP8, Z-RLRGG-aminoluciferin cleavage, luminescence | inhibition, % at 10 µM | hit rate 1.2% among 330,000; in the data active means inhibition above about 50%
SENP7 block = inhibitors of human SENP7 protease | recombinant SENP7, Z-RLRGG-aminoluciferin luminescence, 40 min | inhibition, % at 5 µM | hit rate 1.5% among 330,000 | AID 434973;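 active means inhibition above about 50% at the single test dose, limit read from the data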
Target sequence (Q9BQF6 706-1050 limits assumed): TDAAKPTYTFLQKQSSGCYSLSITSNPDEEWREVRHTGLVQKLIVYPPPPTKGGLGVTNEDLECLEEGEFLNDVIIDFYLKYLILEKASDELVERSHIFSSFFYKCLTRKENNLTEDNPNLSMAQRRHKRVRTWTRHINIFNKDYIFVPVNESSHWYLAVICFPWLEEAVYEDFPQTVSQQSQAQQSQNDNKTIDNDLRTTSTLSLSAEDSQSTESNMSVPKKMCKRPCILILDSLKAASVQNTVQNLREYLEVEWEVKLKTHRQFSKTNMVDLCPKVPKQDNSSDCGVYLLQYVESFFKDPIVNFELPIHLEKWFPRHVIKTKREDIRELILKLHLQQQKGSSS
SENP6 inh = SENP6 protease inhibition; Q9GZR1; Recombinant SENP6 catalytic domain, aminoluciferin luminescence; inhibition, % at 10 µM; hit rate 1.8% among 330,000; AID 2599;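 active means inhibition above about 50% at the single tested dose, limit read from the data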
SENP1 FRET inh = inhibitors of human SENP1 SUMO protease catalytic domain | inhibition, % at 10 µM | hit rate 0.21% among 360,000 | recombinant SENP1 catalytic domain, CyPet-SUMO1-YPet FRET cleavage;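 active means inhibition at least 30% at 10 µM, raw YFP signal under a set limit, fluorescence ratio 0.5 to 1.5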
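Test system: recombinant human SENP1 catalytic domain, His6-tagged / Medium: pH 8 Tris buffer with EDTA, NaCl, BME, BSA, NP40, catalase / Also added: SUMO1 FRET substrate flanked by Cypet and Ypet, 25 nM / Times: 50 min reaction at room temperature / Signal: FRET, CFP and YFP emission / Control set: no-enzyme low control and enzyme-plus-DMSO high control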
SENP8 conf = confirmation of human SENP8 protease inhibitors; shares compounds with SENP8 block-1; inhibition, % at 25 µM; hit rate 15% among 1,400; purified SENP8, Nedd8-AMC/pro-Nedd8 cleavage fluorescence, 30 min; in the data active means inhibition mostly above about 39%, no sharp cut-off; inactive means mostly below about 34%
Large screens that a line does not name were inactive (follow-up assays come after a bar, where shown). This is a sample that favours compounds with a hit; in the whole collection about 2.5% have one here.

Cc1nc(N2CCOCC2)nc(Oc2ccccc2F)c1[N+](=O)[O-]	SENP8 block-1 41 | SENP8 conf inactive
COc1ccc(/C=C2/NC(=O)CNC2=O)cc1	none
Cc1ccc(C)c(NC(=S)Nc2cccnc2)c1	none
Cc1ccc(/C=N/N2C(=S)SC(C)(C)C2N(O)C(=O)Nc2ccc([N+](=O)[O-])cc2)cc1 (centres undefined)	SENP8 block-1 40 | SENP8 conf inactive
Cc1ccc(-c2nnc(CN3CCCCC3C)o2)cc1 (centres undefined)	none
Clc1ss/c(=N\c2ccccn2)c1Cl	SENP8 block-1 49 | SENP8 conf inactive
O=C(O)/C=C\C(=O)Nc1ccc(N2CCN(c3ccc(F)cc3)CC2)cc1	SENP8 block-1 38 | SENP8 conf inactive
Cc1cccc(N=Nc2c(C)c(C#N)c(O)[nH]c2=O)c1	none
O=C(Oc1ccccc1[N+](=O)[O-])c1cccnc1	SENP8 block-1 46.1 | SENP8 conf inactive
COC(=O)C(C)Oc1ccc2cc(-c3ccccc3)c(=O)oc2c1 (centres undefined)	none
Nc1c(NCCCN2CCOCC2)c2ccccc2oc1=O	SENP8 block-1 38 | SENP8 conf inactive
Cc1ccc(NNC(=O)Nc2ccc(Cl)cc2)nn1	SENP8 block-1 48 | SENP8 conf inactive
Cc1ccc(NC(=O)c2noc3c2CCCCC3)cc1	none
CC(C)(C)C(=O)N1CCN(c2ccc(NC(=O)c3ccc([N+](=O)[O-])o3)cc2)CC1	SENP8 block-1 48 | SENP8 conf inactive
CCN(CC)S(=O)(=O)c1cc([N+](=O)[O-])ccc1NNC(=O)Nc1ccccc1OC	SENP8 block-1 51.3 | SENP8 conf inactive
N#CC1=C(N)Oc2cc(N)ccc2C1c1cccnc1 (centres undefined)	none
O/N=C/c1ccccc1OCc1ccccc1F	none
Nc1nc2ccccc2[nH]1	none
COc1ccc(-c2[nH][nH]c(=O)c2NC(=O)c2ccccn2)cc1	SENP8 block-1 42 (no result: SENP8 block-2, SENP7 block, SENP6 inh) | SENP8 conf inactive
NS(=O)(=O)c1ccc(CCNC(=O)COC(=O)C2COc3ccccc3O2)cc1 (centres undefined)	none
Cc1ccc(NC(=O)CN2CCc3cc4c(cc3C2)OCCCO4)cc1	SENP8 block-1 43 | SENP8 conf inactive
Cn1c(Cc2ccccc2)nnc1SCC(=O)c1cccs1	SENP8 block-1 40 | SENP8 conf inactive
CC1CCN(c2ccccc2NC(=O)c2ccc([N+](=O)[O-])o2)CC1	none
CCC(=NCc1ccccc1)C1=C(O)C(C(=O)OC)C(C)(C)CC1=O (centres undefined)	none
CC(=O)c1cccc(NS(=O)(=O)N2CCCCC2)c1	SENP8 block-1 41 | SENP8 conf inactive
O=C(O)c1cc(-c2ccc(/C=C3/SC(=S)N(Cc4ccccc4)C3=O)o2)ccc1Cl	none (no result: SENP8 block-2, SENP7 block, SENP6 inh)
COc1ccc(N=Cc2oc3ccc4ccccc4c3c2O)cc1	none
CCOC(=O)[C@]12CCC=C1N(Cc1cccc3ccccc13)C(=O)[C@H](CC(=O)N1CCCC1)C2	none (no result: SENP8 block-2, SENP7 block, SENP6 inh)
O=C(Nc1ccc(N2CCCC2)cc1)c1ccccc1[N+](=O)[O-]	SENP8 block-1 35.0 | SENP8 conf inactive
O=C(O)C1C2C=CC(C2)C1C(=O)Nc1ccc2c(c1)OCCO2 (centres undefined)	none
Cc1[nH][nH]c(=O)c1C(c1c(C)[nH][nH]c1=O)c1cn(Cc2ccc(Cl)c(Cl)c2)c2ccccc12	SENP8 block-1 73 (no result: SENP8 block-2, SENP7 block, SENP6 inh) | SENP8 conf 68
CC1CCC(NC(=O)c2cc(Cl)nc3ccccc23)CC1 (centres undefined)	none
CC1(OC(=O)CCc2ccccc2)C(=O)C=C2C=C3CCCN3C=C2C1=O (centres undefined)	SENP8 block-1 55 | SENP8 conf 43
O=C(O)c1ccc2c(c1)C(=O)N(Cc1ccco1)C2=O	none
COc1cc(SC)ccc1C(=O)Nc1cccc(C)n1	none
Nc1cc(Cl)nc(N/N=C/c2ccccc2[N+](=O)[O-])n1	SENP8 block-1 52 | SENP8 conf inactive
O=[N+]([O-])c1ccc(N/N=C/c2sc(N3CCOCC3)nc2-c2ccccc2)c(S(=O)(=O)Nc2ccc(Cl)cc2)c1	SENP8 block-1 53 (no result: SENP8 block-2, SENP7 block, SENP6 inh) | SENP8 conf inactive
CCC(=O)N1CCN(c2ccc(NC(=O)c3ccc([N+](=O)[O-])o3)cc2)CC1	SENP8 block-1 43 (no result: SENP8 block-2, SENP7 block, SENP6 inh) | SENP8 conf inactive
COCCCNC(=O)[C@@H](Cc1ccccc1)NC(=O)CC[C@H]1O[C@@H](n2ccc(=O)[nH]c2=O)[C@H](O)[C@@H]1O	none (no result: SENP8 block-2, SENP7 block, SENP6 inh)
Cc1ccc(C(C(=O)NCc2ccccc2)N(C(=O)c2ccccn2)c2ccccc2)o1 (centres undefined)	none
CC(C)N(Cc1ccccc1)S(=O)(=O)c1cccs1	none
Cc1ccc(CN2CC(N3CC=CC3)CS2(=O)=O)cc1 (centres undefined)	SENP8 block-1 48 (no result: SENP8 block-2, SENP7 block, SENP6 inh) | SENP8 conf inactive
Cc1c(N2C(=O)/C(=C3/C(=O)N(C)c4ccccc43)SC2=S)c(=O)n(-c2ccccc2)n1C	none
COc1cc(/C=C2\SC(=S)N(N3CCOCC3)C2=O)cc(OC)c1OC	none
COc1ccc(-n2c(N)c(C(=O)NCc3ccco3)c3nc4ccccc4nc32)cc1	none
CCOc1cc(/C=C2\N=C(SC)SC2=O)cc([N+](=O)[O-])c1OC(C)=O	SENP8 block-1 45.4 | SENP8 conf inactive
O=C(Nc1c(-c2ccccc2)[nH][nH]c1=O)c1ccco1	SENP8 block-1 64 (no result: SENP8 block-2, SENP7 block, SENP6 inh) | SENP8 conf inactive
Cc1cc(C(=O)N/N=C/c2ccc([N+](=O)[O-])s2)c2ccccc2n1	SENP8 block-1 46.3 | SENP8 conf inactive
CC(C)NC(=O)C1(C)CCCCN1Cc1ccc(OCc2ccccc2)cc1 (centres undefined)	none (no result: SENP8 block-2, SENP7 block, SENP6 inh)
COc1ccc(-c2ccc(CO)o2)cc1N	none
COCc1[nH][nH]c(=O)c1C=Nc1ccccc1	none
COC(=O)C1=COC(OC2OC(CO)C(O)C(O)C2O)C2C1C=CC2(O)CO (centres undefined)	SENP8 block-1 41 | SENP8 conf inactive
Cc1ccc(S(=O)(=O)Nc2ccc(=O)n(Cc3ccc(Cl)c(Cl)c3)c2)cc1	none
O=c1c2ccccc2ncn1Cc1ccc(Cl)c(Cl)c1	none

Source: PubChem BioAssay
